Results on 95 compounds are retold here after ChEMBL document CHEMBL4513216, “Probing the Open Global Health Chemical Diversity Library for Multistage-Active Starting Points for Next-Generation Antimalarials” (ACS Infect Dis, 2020).

The series can be described thus: Toxicity liver stage against HepG2, at 10uM. In kind it is cell-based. Further details: test concentration 10 uM, cell line HepG2-A16-CD81EGFP. To be noted: human, HepG2-A16-CD81EGFP cells; read-out: INHIBITION
The procedure, abridged:
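Uninfected HepG2-A16-CD81EGFP cells, 3 × 10^3 per well, 1536-well, plated on prespotted compound at 10 μM final, parasite-free screening media added to match infected plates; puromycin 10 μM positive, DMSO 0.5% negative; run in parallel with 48 h PbLuc assay at 37 °C, 5% CO2; viability by CellTiter-Glo luminescence, normalized to controls.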
For `O=C(c1ccsc1)N1CCc2c(COCc3ccncc3)cncc2C1`, the cytotoxicity at 10 µM was -1.48%.
In the case of `O=C(c1cccc(F)c1)N1C[C@H]2CCCC(OCc3cccnc3)[C@H]2C1` (stereo not given in full) it was 8.21%.
As for `NC(=O)c1cn[nH]c1C1CCCN1C(=O)c1ccccn1` (stereo not given), the figure is 0.893%.
In the case of `CCOCC1CN(C(=O)c2cscn2)Cc2nnn(CC3CC3)c21` (stereo not given) it was 1.9%; in that of `Cc1ccc(CN2CCn3cc(CNC(=O)c4cnn(C)c4)nc3C2)s1`, 1.13%.
Turning to `CCNc1nc(C)c(C(=O)N2CCC(C(O)Cc3ccccc3)CC2)s1` (stereo not given), the cytotoxicity at 10 µM was found to be 13.5%.
On to `Cc1cc(NC(=O)NCCc2ccccc2)n(C)n1`, for which the cytotoxicity at 10 µM is -9.19%.
As for `CCc1nc(CN2CCOC(CNc3cccnn3)C2)cs1` (stereo not given), the figure is -11%.
In the case of `COCCN(CCc1ccccc1)Cc1nc2c(cnn2C)c(=O)[nH]1` it was -7.57%.
In the case of `Cc1nn(-c2ncccn2)c2c1C(c1cnn(C)c1C)SCC(=O)N2` (stereo not given) it was -46.4%.
As to `Cc1ccccc1-n1ncc2c(=O)n(CCN3CCCC3)cnc21`, the cytotoxicity at 10 µM was -11.3%.
As to `NC(=O)c1cccc(NC(=O)CSc2ccc3c(c2)CCC3)c1`, the cytotoxicity at 10 µM was determined as 21.4%.
As for `Cc1ccccc1Cc1nc(CSc2nnc(N)n2C)no1`, the figure is 5.26%; as for `N#Cc1cccnc1OC1CCN(S(=O)(=O)c2c(F)cccc2F)CC1`, 5.45%; as for `Fc1cnccc1CN1CCC2(CCN2c2ncccn2)C1` (stereo not given), -111%.
Consider `COc1cccc(CC(=O)N2CC[C@@H]3NC(=O)CC[C@@H]32)c1`, for which the cytotoxicity at 10 µM is -4.04%.
As for `Cc1oncc1C(=O)N1CCCc2c(C#N)nn(C)c2C1`, the figure is -134%.
With `Cn1ccc(C(=O)N2CCCCC2c2cc(CCO)[nH]n2)n1` (stereo not given), the cytotoxicity at 10 µM is -0.01%.
`CCc1cnc2c(c1NCc1cccc(OC)c1)c(=O)n(C)c(=O)n2C`: the cytotoxicity at 10 µM came to 24.8%.
Regarding `CC(C)OCCOCc1cccc(NC(=O)NCc2cnn(C)c2)c1`, the cytotoxicity at 10 µM was -1.11%.
As for `CN(Cc1ccccc1-n1cccn1)c1nc(N)nc2c1CCNCC2`, the cytotoxicity at 10 µM is -12.2%.
`O=C1CSC(c2ccsc2)c2c(n(C3CCOCC3)[nH]c2=O)N1` (stereo not given): the cytotoxicity at 10 µM was 9.53%.
Turning to `Cc1cc(NC(=O)CNC(C)(C)c2ccccc2)on1`, the cytotoxicity at 10 µM is -8.18%.
As for `N#CC(NC(=O)CCC1CCC1)c1cnn(-c2ccccc2)c1` (stereo not given), the figure is -2.65%; as for `O=C(Cc1ccsc1)NC1CCc2c(ccc(=O)n2CC2CC2)C1` (stereo not given), 8.88%; as for `CCc1nc(C2CCCN2CC(=O)NCCOc2ccccc2)no1` (stereo not given), -16.4%.
Consider `O=c1[nH]cc(N2CCCCCC2)c(=O)[nH]1`, for which the cytotoxicity at 10 µM turned out to be 3.46%.
In the case of `CCc1nc2ccccc2n1C(CC)C(=O)N(C)Cc1nc(C)c[nH]1` (stereo not given) it was -2.53%.
As for `Cc1c(Br)cccc1C(=O)NCCC1CCCNC1` (stereo not given), the figure is -11.7%; as for `N#Cc1cccc(N2CCC3(CCC(=O)N(CCCO)C3)CC2)n1`, 2.11%.
In the case of `O=C(O)CC1COCCN1CCCc1ccccc1` (stereo not given) it was -0.541%; in that of `Cc1csc(CNc2cnn(CC(C)C)c2)n1`, -6.63%; in that of `Cc1cccc2c1nc1n2[C@@H](CNC(=O)CCC(=O)O)COC1`, -4.83%.
Consider `CC(C)N1[C@H](CN2CCCC2)C[C@@H]2CN(C(=O)c3ccoc3)CC[C@@H]21`, for which the cytotoxicity at 10 µM is -135%.
Consider `O=C(NCc1ccc(-n2cncn2)nc1)c1cc[nH]n1`, for which the cytotoxicity at 10 µM is -7.45%.
As for `COc1cccc(CN2CC(O)CN(C(=O)C3CCC3)CC2=O)c1OC` (stereo not given), the figure is 4.43%.
With `Cc1nc(CN2CCCC2c2[nH]ncc2C(=O)N(C)C)cs1` (stereo not given), the cytotoxicity at 10 µM is -0.722%.
Consider `COc1cccc(CNC(C)C)c1OCc1ccc(C)cc1`, for which the cytotoxicity at 10 µM was determined as 0.438%.
For the compound `CN(Cc1cnccn1)C(=O)[C@@]12CNC[C@@H]1CN(Cc1ccccc1)C2`, the cytotoxicity at 10 µM is -2.59%.
Take `CN(C)c1ncnc2c1CCN(S(=O)(=O)c1cccc3nsnc13)C2`: the cytotoxicity at 10 µM was 4.01%.
Consider `O=C(CCN1CCOC(C(F)(F)F)C1)NCc1ccccc1Cl` (stereo not given), for which the cytotoxicity at 10 µM is -3.13%.
`Cc1cc(C)n(-c2ccc(CNCc3cccc(C#N)c3)cn2)n1`: the cytotoxicity at 10 µM is -10.2%.
In the case of `CCCN1C[C@@H]2CC[C@H]1CN(Cc1ccc(Cn3cccn3)cc1)C2` it was -4.87%; in that of `Cc1nc[nH]c1CN1CCN(C(=O)CN2CCCC2)[C@H]2CS(=O)(=O)C[C@H]21`, -7.21%.
As for `CC(C)Cc1nc(OCC(=O)O)c(C#N)c2c1CCCC2`, the figure is -6.14%; as for `Cc1cc(C)n2c(CNCCNc3ccccc3)cnc2n1`, -144%; as for `CC(C)Cc1cc(C(=O)N2CCC(Cc3cnn(C)c3)C2)cc(O)n1` (stereo not given), -2.1%.
As for `CN(Cc1cn(CC2CCNCC2)nn1)CC1CCCCO1` (stereo not given), the figure is -1.9%; as for `Cc1nn(-c2ccccn2)c(C)c1[C@@H]1C=C[C@@H](NC(=O)NC(C)C)C1`, 1.52%; as for `CCN(C)C[C@@H]1CN(C(=O)c2cc(C(F)(F)F)n[nH]2)C[C@@H]1CO`, -12.1%.
Turning to `Cc1csc(Nc2nccnc2C2CCCN2CC(N)=O)n1` (stereo not given), the cytotoxicity at 10 µM is -20.8%.
`CCn1ncnc1CN1CCc2[nH]cnc2C1CCc1ccccc1` (stereo not given): the cytotoxicity at 10 µM amounted to 0.0189%.
For `O=C(Nc1cc(-c2ccccc2)on1)N1CCN(CCO)CC1`, the cytotoxicity at 10 µM stood at 3.3%.
In the case of `CC(=O)N1CC[C@@]2(O)CCCC[C@H]2[C@@H]1c1ccc2c(c1)OCO2` it was 15.4%.
In the case of `N#Cc1ccc(N2CCC3(CC2)COCCN3Cc2cccnc2)cc1` it was -1.77%; in that of `O=C(Cn1ncc2c(c1=O)CCCCC2)Nc1cccc2[nH]ccc12`, 0.417%; in that of `Cc1nc(CN(C)C(=O)CNC(=O)c2ccc(C#N)cc2)cs1`, 12.5%.
As for `Cc1nc(NCc2ccco2)nc2c1COCC21CCNC1` (stereo not given), the figure is 10.3%; as for `Cc1cc(=O)[nH]c(-c2cccc(CN3CCCN4CCCC4C3)c2)n1` (stereo not given), 1.46%.
Consider `C=C(C)CNc1nc(CS(=O)(=O)c2ccccc2)cs1`, for which the cytotoxicity at 10 µM is -8.37%.
In the case of `N#Cc1cccc(OCCN2CCn3c(nnc3C3CC3)C2)c1`, the cytotoxicity at 10 µM was -7%.
In the case of `c1ccc(OC[C@]23COC[C@H]2CN(c2ncccn2)C3)nc1`, the cytotoxicity at 10 µM was -14.1%.
Turning to `CC(C)(O)c1cn(C2CCN(C(=O)CCC3CCCC3)CC2)nn1`, the cytotoxicity at 10 µM turned out to be 1.2%.
As for `O=C(NCCc1nccs1)C1CCCN(Cc2ccco2)C1` (stereo not given), the figure is 1.5%.
In the case of `CN(C)C(CNCc1nc(-c2ccsc2)no1)c1cccs1` (stereo not given) it was 16.3%; in that of `Cc1noc(C)c1CN1CC[C@H]2OCC[C@@H](C(=O)N3CCCO3)[C@H]2C1`, 2%.
Take `CC(Nc1ccc(C(F)(F)F)cc1C#N)c1cccc(S(N)(=O)=O)c1` (stereo not given): the cytotoxicity at 10 µM was -3.09%.
For `COc1ccc(N(Cc2ccco2)C(=O)C2CCOC2)cc1F` (stereo not given), the cytotoxicity at 10 µM was -10.8%.
As for `c1ccc(-c2nc(CCNCc3cccnc3)co2)cc1`, the figure is -5.35%; as for `CCc1ncc(CN2CCCN(CC3CC3)C(C(C)C)C2)cn1` (stereo not given), -6.03%; as for `c1ccc(CN2CCC(CNc3ncnc4c3CCNCC4)CC2)cc1`, -4.84%.
For the compound `Cc1cccc(CN2CCC3(CC2)CC(c2cccnc2)C(=O)N3C)n1` (stereo not given), the cytotoxicity at 10 µM came to 7.53%.
As for `CCCNc1nnc(S(=O)(=O)CCOCC)s1`, the figure is 5.96%.
In the case of `Cn1cc(CN2CCCC3(CCCN3S(C)(=O)=O)C2)cn1` (stereo not given) it was 2.08%; in that of `CCCN1CCCC2(CCN(c3nc(C)nc4ccsc34)C2)C1=O` (stereo not given), 17.4%; in that of `CC(=O)N1CCCN(C(=O)NC(C)c2csc3ccccc23)CC1` (stereo not given), -4.6%.
For `O=C1CC(c2ccccc2)C2(CCN(C(=O)c3ccncc3F)CC2)N1` (stereo not given), the cytotoxicity at 10 µM was -76.9%.
In the case of `Nc1nc(C2CCN(C(=O)c3cnccn3)CC2)cs1`, the cytotoxicity at 10 µM is -7.33%.
Take `Cc1cc2n(n1)CC(CNC1CCN(c3ccccn3)CC1)CN2` (stereo not given): the cytotoxicity at 10 µM came out at 6.09%.
As for `CN1CCC(Cc2nc(-c3cnccn3)n(C3CCS(=O)(=O)C3)n2)CC1` (stereo not given), the cytotoxicity at 10 µM was -2.64%.
As for `Cc1cc(-c2cc(F)ccc2C(=O)O)nc(C2CCCCN2C(C)C)n1` (stereo not given), the figure is -3.42%; as for `CC(C)(C)c1ccc2c(c1)CCN2C(=O)c1ccc(=O)[nH]n1`, 2.87%; as for `O=C(c1ccc(C2CCCN2)s1)N1CCN(C(=O)N2CCOCC2)CC1` (stereo not given), 0.106%.
As for `CCc1nnc2n1CCN(C(=O)c1cnc(-c3cccs3)s1)C2`, the figure is -3.28%.
Turning to `CCN(CC(=O)NC1(C)CCS(=O)(=O)C1)Cc1ccc(OC)c(F)c1` (stereo not given), the cytotoxicity at 10 µM was -9.44%.
In the case of `COCCNC(=O)c1ccc2c(=O)n3c(nc2c1)CCCC3` it was 10%; in that of `CCc1ccc(C(=O)NCc2ccnc(N3CCN(C)CC3)c2)o1`, -9.07%; in that of `COc1cccc(CN2CCCC3(CCN(C(=O)[C@H]4CCCO4)C3)C2)c1` (stereo not given in full), 5.01%.
In the case of `O=C(C1CCCN(c2nc3ccccc3cc2CO)C1)N1CCCC1` (stereo not given) it was -47.5%; in that of `CCc1ccc(C(=O)N2CCC(c3nncn3CC)CC2)o1`, 3.14%.
In the case of `O=C(C1CCOCC1)N1C[C@@H]2[C@@H](C1)OCC(=O)N2CC1CC1` it was 2.29%; in that of `CC(=O)NCC1CCC2(CCN(c3nccc(C4CCCC4)n3)CC2)O1` (stereo not given), -4.43%; in that of `NC(=O)C(c1ccc(F)cc1)N1CCN(CCO)CC1` (stereo not given), -5.46%.
As to `C[C@@H](CO)Nc1cc(-c2cn[nH]c2)ncn1`, the cytotoxicity at 10 µM is -10.6%.
In the case of `CC(C)(C)c1ncc(C(=O)NCCSc2ccccn2)c(O)n1`, the cytotoxicity at 10 µM is -0.494%.
